In ChEMBL document CHEMBL1156160, “The introduction of P4 substituted 1-methylcyclohexyl groups into Boceprevir: a change in direction in the search for a second generation HCV NS3 protease inhibitor” (Bioorg Med Chem Lett, 2010):
Values belong to the compound of their own block, whether it stands above or below them.

Experiments:
[1] = Inhibition of HCV NS4A tagged recombinant single chain NS3 protease after 15 mins; design: species or system Hepacivirus hominis
Hepatitis C virus = assay: Antiviral activity against HCV in human hepatoma cells assessed as inhibition of RNA replication by replicon assay; format: functional, Hepacivirus hominis
[2] = Selectivity for HCV NS3 protease over human neutrophil elastase
Outline: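 Ratio of inhibitory activity against human neutrophil elastase to that against HCV protease (HNE/HCV), taken as selectivity. HCV activity was from a continuous protease assay using NS4A-tethered single-chain NS3 serine protease, giving Ki* as the equilibrium constant for reversible covalent binding of the electrophilic ketone to the active-site serine. Compounds were tested as P1-epimer diastereomer mixtures.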

SMILES: CC(C)(C)[C@H](NC(=O)NC1(Cc2cccs2)CCCCC1)C(=O)N1C[C@H]2[C@@H]([C@H]1C(=O)NC(CC1CC1)C(=O)C(N)=O)C2(C)C (stereo partly specified)
Ki [1]: 9 nM | EC90 (Hepatitis C virus): 200 nM | Ratio [2]: 470

SMILES: CC(C)(C)[C@H](NC(=O)NC1(Cc2ccc3ccccc3c2)CCCCC1)C(=O)N1C[C@H]2[C@@H]([C@H]1C(=O)NC(CC1CC1)C(=O)C(N)=O)C2(C)C (stereo partly specified)
Ki [1]: 300 nM

SMILES: CC(C)(C)[C@H](NC(=O)NC1(CS(=O)(=O)Cc2ccccc2)CCCCC1)C(=O)N1C[C@H]2[C@@H]([C@H]1C(=O)NC(CC1CC1)C(=O)C(N)=O)C2(C)C (stereo partly specified)
Ki [1]: 5 nM | EC90 (Hepatitis C virus): 400 nM | Ratio [2]: 90

SMILES: CC(C)(C)[C@H](NC(=O)NC1(CO)CCCC1)C(=O)N1C[C@H]2[C@@H]([C@H]1C(=O)NC(CC1CC1)C(=O)C(N)=O)C2(C)C (stereo partly specified)
Ki [1]: 15 nM | EC90 (Hepatitis C virus): > 1000 nM

SMILES: CC1(NC(=O)N[C@H](C(=O)N2C[C@H]3[C@@H]([C@H]2C(=O)NC(CC2CC2)C(=O)C(N)=O)C3(C)C)C(C)(C)C)CCCCC1 (stereo partly specified)
Ki [1]: 16 nM | EC90 (Hepatitis C virus): 250 nM

SMILES: CC(C)(C)[C@H](NC(=O)NC1(CS(=O)(=O)c2ccccn2)CCCCC1)C(=O)N1C[C@H]2[C@@H]([C@H]1C(=O)NC(CC1CCC1)C(=O)C(N)=O)C2(C)C (stereo partly specified)
Ki [1]: 10 nM | EC90 (Hepatitis C virus): 300 nM | Ratio [2]: 1570

SMILES: CC(C)(C)[C@H](NC(=O)NC1(Cc2ccncc2)CCCCC1)C(=O)N1C[C@H]2[C@@H]([C@H]1C(=O)NC(CC1CC1)C(=O)C(N)=O)C2(C)C (stereo partly specified)
Ki [1]: 39 nM | EC90 (Hepatitis C virus): 300 nM | Ratio [2]: 250

SMILES: CC1(NC(=O)N[C@H](C(=O)N2C[C@H]3[C@@H]([C@H]2C(=O)NC(CC2CC2)C(=O)C(N)=O)C3(C)C)C(C)(C)C)CCC1 (stereo partly specified)
Ki [1]: 24 nM | EC90 (Hepatitis C virus): 200 nM | Ratio [2]: 110

SMILES: CCS(=O)(=O)CC1(NC(=O)N[C@H](C(=O)N2C[C@H]3[C@@H]([C@H]2C(=O)NC(CC2CCC2)C(=O)C(N)=O)C3(C)C)C(C)(C)C)CCCCC1 (stereo partly specified)
Ki [1]: 5 nM | EC90 (Hepatitis C virus): 90 nM | Ratio [2]: 1200

SMILES: CC(C)(C)[C@H](NC(=O)NC1(CS(=O)(=O)C(C)(C)C)CCCCC1)C(=O)N1C[C@H]2[C@@H]([C@H]1C(=O)NC(CC1CC1)C(=O)C(N)=O)C2(C)C (stereo partly specified)
Ki [1]: 12 nM | EC90 (Hepatitis C virus): 100 nM

SMILES: CC(C)(C)[C@H](NC(=O)NC1(CS(=O)(=O)c2cccc(O)c2)CCCCC1)C(=O)N1C[C@H]2[C@@H]([C@H]1C(=O)NC(CC1CC1)C(=O)C(N)=O)C2(C)C (stereo partly specified)
Ki [1]: 6 nM | EC90 (Hepatitis C virus): 1000 nM | Ratio [2]: 200

SMILES: C=CCNC(=O)C(=O)C(CCC)NC(=O)[C@@H]1[C@@H]2[C@H](CN1C(=O)[C@@H](NC(=O)NC(C)(C)C)C1CCCCC1)C2(C)C (stereo partly specified)
Ki [1]: 280 nM

SMILES: CC(C)(C)[C@H](NC(=O)NC1(CS(=O)(=O)c2ccccc2)CCCCC1)C(=O)N1C[C@H]2[C@@H]([C@H]1C(=O)NC(CC1CCC1)C(=O)C(N)=O)C2(C)C (stereo partly specified)
Ki [1]: 9 nM | EC90 (Hepatitis C virus): 200 nM | Ratio [2]: 1100

SMILES: CC(C)(C)[C@H](NC(=O)NC1(Cc2ccccn2)CCCCC1)C(=O)N1C[C@H]2[C@@H]([C@H]1C(=O)NC(CC1CC1)C(=O)C(N)=O)C2(C)C (stereo partly specified)
Ki [1]: 7 nM | EC90 (Hepatitis C virus): 180 nM

SMILES: Cc1cc(S(=O)(=O)CC2(NC(=O)N[C@H](C(=O)N3C[C@H]4[C@@H]([C@H]3C(=O)NC(CC3CC3)C(=O)C(N)=O)C4(C)C)C(C)(C)C)CCCCC2)co1 (stereo partly specified)
Ki [1]: 10 nM | EC90 (Hepatitis C virus): 400 nM | Ratio [2]: 260

SMILES: CC(C)(C)[C@H](NC(=O)NC1(CS(C)(=O)=O)CCCCC1)C(=O)N1C[C@H]2[C@@H]([C@H]1C(=O)NC(CC1CC1)C(=O)C(N)=O)C2(C)C (stereo partly specified)
Ki [1]: 2 nM | EC90 (Hepatitis C virus): 300 nM | Ratio [2]: 460

SMILES: CCS(=O)(=O)CC1(NC(=O)N[C@H](C(=O)N2C[C@H]3[C@@H]([C@H]2C(=O)NC(CC2CC2)C(=O)C(N)=O)C3(C)C)C(C)(C)C)CCCCC1 (stereo partly specified)
Ki [1]: 11 nM | EC90 (Hepatitis C virus): 400 nM | Ratio [2]: 290

SMILES: CC(C)(C)[C@H](NC(=O)NC1(Cc2ccco2)CCCCC1)C(=O)N1C[C@H]2[C@@H]([C@H]1C(=O)NC(CC1CC1)C(=O)C(N)=O)C2(C)C (stereo partly specified)
Ki [1]: 11 nM | EC90 (Hepatitis C virus): 100 nM

SMILES: CC(C)(C)[C@H](NC(=O)NC1(c2ccccc2)CCCCC1)C(=O)N1C[C@H]2[C@@H]([C@H]1C(=O)NC(CC1CC1)C(=O)C(N)=O)C2(C)C (stereo partly specified)
Ki [1]: 47 nM | EC90 (Hepatitis C virus): 400 nM | Ratio [2]: 320

SMILES: CC(c1ccccc1)C1(NC(=O)N[C@H](C(=O)N2C[C@H]3[C@@H]([C@H]2C(=O)NC(CC2CC2)C(=O)C(N)=O)C3(C)C)C(C)(C)C)CCCCC1 (stereo partly specified)
Ki [1]: 11 nM | EC90 (Hepatitis C virus): 400 nM | Ratio [2]: 2600

SMILES: CC(C)(C)[C@H](NC(=O)NC1(Cc2ccccc2)CCCCC1)C(=O)N1C[C@H]2[C@@H]([C@H]1C(=O)NC(CC1CC1)C(=O)C(N)=O)C2(C)C (stereo partly specified)
Ki [1]: 12 nM | EC90 (Hepatitis C virus): 85 nM | Ratio [2]: 395

SMILES: CCCC(NC(=O)[C@@H]1[C@@H]2[C@H](CN1C(=O)[C@@H](NC(=O)NC(C)(C)C)C1CCCCC1)C2(C)C)C(=O)C(N)=O (stereo partly specified)
Ki [1]: 100 nM

SMILES: CC(C)(C)[C@H](NC(=O)NC1(Cc2ccsc2)CCCCC1)C(=O)N1C[C@H]2[C@@H]([C@H]1C(=O)NC(CC1CC1)C(=O)C(N)=O)C2(C)C (stereo partly specified)
Ki [1]: 10 nM | EC90 (Hepatitis C virus): 100 nM

More lines, in order of falling Ki [1], values ahead:

Ki [1]: 140 nM
SMILES: CC(C)(C)[C@H](NC(=O)NC1(CN)CCCC1)C(=O)N1C[C@H]2[C@@H]([C@H]1C(=O)NC(CC1CC1)C(=O)C(N)=O)C2(C)C (stereo partly specified)

Ki [1]: 100 nM | EC90 (Hepatitis C virus): 2000 nM | Ratio [2]: 230
SMILES: CC(C)(C)[C@H](NC(=O)NC1(C(=O)c2ccccc2)CCCCC1)C(=O)N1C[C@H]2[C@@H]([C@H]1C(=O)NC(CC1CC1)C(=O)C(N)=O)C2(C)C (stereo partly specified)

Ki [1]: 78 nM | EC90 (Hepatitis C virus): 700 nM | Ratio [2]: 73
SMILES: CC(C)(C)[C@H](NC(=O)NC1(Cc2ccccc2)CCCCCC1)C(=O)N1C[C@H]2[C@@H]([C@H]1C(=O)NC(CC1CC1)C(=O)C(N)=O)C2(C)C (stereo partly specified)

Ki [1]: 44 nM | EC90 (Hepatitis C virus): 400 nM | Ratio [2]: 470
SMILES: CC(C)(C)[C@H](NC(=O)NC1(Cc2cccc3ccccc23)CCCCC1)C(=O)N1C[C@H]2[C@@H]([C@H]1C(=O)NC(CC1CC1)C(=O)C(N)=O)C2(C)C (stereo partly specified)

Ki [1]: 30 nM | EC90 (Hepatitis C virus): 400 nM | Ratio [2]: 260
SMILES: CC(C)(C)[C@H](NC(=O)NC1(Cc2ccc(O)cc2)CCCCC1)C(=O)N1C[C@H]2[C@@H]([C@H]1C(=O)NC(CC1CC1)C(=O)C(N)=O)C2(C)C (stereo partly specified)

Ki [1]: 24 nM | EC90 (Hepatitis C virus): 300 nM | Ratio [2]: 130
SMILES: CC(C)(C)[C@H](NC(=O)NC1(Cc2ccccc2)CCCC1)C(=O)N1C[C@H]2[C@@H]([C@H]1C(=O)NC(CC1CC1)C(=O)C(N)=O)C2(C)C (stereo partly specified)

Ki [1]: 20 nM | EC90 (Hepatitis C virus): 400 nM | Ratio [2]: 1500
SMILES: CCC(c1ccccc1)C1(NC(=O)N[C@H](C(=O)N2C[C@H]3[C@@H]([C@H]2C(=O)NC(CC2CC2)C(=O)C(N)=O)C3(C)C)C(C)(C)C)CCCCC1 (stereo partly specified)

Ki [1]: 19 nM | EC90 (Hepatitis C virus): 150 nM | Ratio [2]: 440
SMILES: CC(C)(C)[C@H](NC(=O)NC1(Cc2ccccc2O)CCCCC1)C(=O)N1C[C@H]2[C@@H]([C@H]1C(=O)NC(CC1CC1)C(=O)C(N)=O)C2(C)C (stereo partly specified)

Ki [1]: 15 nM | EC90 (Hepatitis C virus): 250 nM | Ratio [2]: 155
SMILES: CC1(NC(=O)N[C@H](C(=O)N2C[C@H]3[C@@H]([C@H]2C(=O)NC(CC2CC2)C(=O)C(N)=O)C3(C)C)C(C)(C)C)CCCCCC1 (stereo partly specified)

Ki [1]: 11 nM | EC90 (Hepatitis C virus): 200 nM | Ratio [2]: 620
SMILES: CC(C)(C)[C@H](NC(=O)NC1(Cc2nccs2)CCCCC1)C(=O)N1C[C@H]2[C@@H]([C@H]1C(=O)NC(CC1CC1)C(=O)C(N)=O)C2(C)C (stereo partly specified)

Ki [1]: 10 nM | EC90 (Hepatitis C virus): 200 nM
SMILES: CC1(NC(=O)N[C@H](C(=O)N2C[C@H]3[C@@H]([C@H]2C(=O)NC(CC2CC2)C(=O)C(N)=O)C3(C)C)C(C)(C)C)CCCC1 (stereo partly specified)

Ki [1]: 9 nM | EC90 (Hepatitis C virus): 70 nM
SMILES: CC(C)(C)[C@H](NC(=O)NC1(Cc2cccc(O)c2)CCCCC1)C(=O)N1C[C@H]2[C@@H]([C@H]1C(=O)NC(CC1CC1)C(=O)C(N)=O)C2(C)C (stereo partly specified)

Ki [1]: 8 nM | EC90 (Hepatitis C virus): 200 nM | Ratio [2]: 4100
SMILES: CC1(NC(=O)N[C@H](C(=O)N2C[C@H]3[C@@H]([C@H]2C(=O)NC(CC2CCC2)C(=O)C(N)=O)C3(C)C)C(C)(C)C)CCCCC1 (stereo partly specified)

Ki [1]: 3 nM | EC90 (Hepatitis C virus): 80 nM
SMILES: CC(C)(C)[C@H](NC(=O)NC1(CS(=O)(=O)C(C)(C)C)CCCCC1)C(=O)N1C[C@H]2[C@@H]([C@H]1C(=O)NC(CC1CCC1)C(=O)C(N)=O)C2(C)C (stereo partly specified)

Ki [1]: 3 nM | EC90 (Hepatitis C virus): 100 nM
SMILES: CC(C)(C)[C@H](NC(=O)NC1(CS(=O)(=O)c2ccccc2)CCCCC1)C(=O)N1C[C@H]2[C@@H]([C@H]1C(=O)NC(CC1CC1)C(=O)C(N)=O)C2(C)C (stereo partly specified)
